Experimental data taken from ChEMBL document CHEMBL1125323, “Potent V2/V1a vasopressin antagonists with C-terminal ethylenediamine-linked retro-amino acids” (J Med Chem, 1992).
Numbered stars: 1 amine (or outer) side, 2 acyl side, 3 side chain; on linkers, the order of the positions; unused ones are H or OH. Bridge positions count the residues as written; N and C are the ends. Square brackets hold non-standard residues; d marks the D form. Peptide text beside a SMILES is read from it. X1 = O=C(CC1(S[*:2])CCCCC1)[*:1]

Assays:
[1] = biological target: T1, Vasopressin receptor (Rattus norvegicus) (UniProt P48974+P30560+Q00788); experiment: Antivasopressor potency in terms of blood pressure response in rats anesthetized with urethane and pretreated with phenoxybenzamine; assay type: functional
In short: (§1)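 Rats anesthetized with urethane, pretreated with phenoxybenzamine; blood pressure responses recorded. USP posterior pituitary reference standard as agonist, given intravenously with antagonist. ED (nmol/kg) is the antagonist dose at which 2x units of agonist match the response to x units without antagonist, log-interpolated from doses above and below. In vivo pA2 uses assumed distribution volume 67 mL/kg.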

[2] = biological target: T1, Vasopressin receptor (Rattus norvegicus); experiment: Antiantidiuretic potency in terms of measuring changes in urine flow in water-loaded rats under ethanol anesthesia; assay type: functional
In short: (§2)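 Water-loaded rats under ethanol anesthesia; urine flow followed. USP posterior pituitary reference standard as agonist, all injections intravenous. Effective dose (nmol/kg) is the antagonist dose reducing the response to 2x units of agonist to that of x units alone, interpolated on a log scale between bracketing doses. pA2 = negative log of ED divided by assumed distribution volume 67 mL/kg.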

Vasopressin receptor [3] = biological target: T2, Vasopressin receptor (Rattus norvegicus, UniProt P48974+P30560+Q00788); experiment: Antivasopressor potency in terms of negative logarithm of the effective doses divided by the estimated volume of distribution; assay type: functional; in short: as §1
Vasopressin receptor [4] = biological target: T2, Vasopressin receptor; experiment: Antiantidiuretic potency in terms of negative logarithm of the effective doses divided by the estimated volume of distribution; assay type: functional, Urine; in short: as §2

| SMILES | ED [1] [nM/kg] | ED [2] [nM/kg] | pA2 (Vasopressin receptor [3]) | pA2 (Vasopressin receptor [4]) |
| --- | --- | --- | --- | --- |
| CCOc1ccc(C[C@H]2NC(=O)CC3(CCCCC3)SSC[C@@H](C(=O)N3CCC[C@H]3C(=O)N[C@@H](CCCN=C(N)N)C(=O)NCCN)NC(=O)[C@H](CC(N)=O)NC(=O)[C@H](C(C)C)NC(=O)[C@H](Cc3ccccc3)NC2=O)cc1 | 0.69 | 1.1 | 8 | 7.79 |
| CCOc1ccc(C[C@H]2NC(=O)CC3(CCCCC3)SSC[C@@H](C(=O)N3CCC[C@H]3C(=O)NCCNC(=O)[C@H](N)CCCN=C(N)N)NC(=O)[C@H](CC(N)=O)NC(=O)[C@H](C(C)C)NC(=O)[C@H](Cc3ccccc3)NC2=O)cc1 | – | – | 8.15 | 7.92 |
| CCOc1ccc(C[C@H]2NC(=O)CC3(CCCCC3)SSC[C@@H](C(=O)N3CCC[C@H]3C(=O)N[C@@H](CCCN=C(N)N)C(=O)NCCN)NC(=O)[C@H](CC(N)=O)NC(=O)[C@H]([C@@H](C)CC)NC(=O)[C@H](Cc3ccccc3)NC2=O)cc1 | 0.32 | 0.77 | 8.33 | 8 |
| CC[C@H](C)[C@@H]1NC(=O)[C@H](Cc2ccccc2)NC(=O)[C@@H](Cc2ccccc2)NC(=O)CC2(CCCCC2)SSC[C@@H](C(=O)N2CCC[C@H]2C(=O)N[C@@H](CCCN=C(N)N)C(=O)NCC(N)=O)NC(=O)[C@H](CC(N)=O)NC1=O ([dF]FINCPRG-NH2; linker N-5 via X1) | 0.99 | 0.46 | 7.86 | 8.24 |
| CCOc1ccc(C[C@H]2NC(=O)CC3(CCCCC3)SSC[C@@H](C(=O)N[C@@H](CCCN=C(N)N)C(=O)NCC(=O)NCCN)NC(=O)[C@H](CC(N)=O)NC(=O)[C@H](C(C)C)NC(=O)[C@H](Cc3ccccc3)NC2=O)cc1 | – | – | 8.05 | 8.03 |
| CC[C@H](C)[C@@H]1NC(=O)[C@H](Cc2ccccc2)NC(=O)[C@@H](Cc2ccccc2)NC(=O)CC2(CCCCC2)SSC[C@@H](C(=O)N2CCC[C@H]2C(=O)N[C@@H](CCCN=C(N)N)C(=O)NCC(=O)NCCN)NC(=O)[C@H](CC(N)=O)NC1=O | 1.8 | 0.57 | 7.58 | 8.1 |
| CC(C)C[C@H]1NC(=O)CC2(CCCCC2)SSC[C@@H](C(=O)NCCNC(=O)[C@@H](N)CCCN=C(N)N)NC(=O)[C@H](CC(N)=O)NC(=O)[C@H](C(C)C)NC(=O)[C@H](Cc2ccccc2)NC1=O | – | – | 6.08 | < 5.5 |
| CC[C@H](C)[C@@H]1NC(=O)[C@H](Cc2ccccc2)NC(=O)[C@@H](Cc2ccccc2)NC(=O)CC2(CCCCC2)SSC[C@@H](C(=O)N2CCC[C@H]2C(=O)N[C@@H](CCCN=C(N)N)C(=O)NCCN)NC(=O)[C@H](CC(N)=O)NC1=O | 0.88 | 0.55 | 7.89 | 8.11 |
| CCOc1ccc(C[C@H]2NC(=O)CC3(CCCCC3)SSC[C@@H](C(=O)NCCNC(=O)[C@@H](N)CCCN=C(N)N)NC(=O)[C@H](CC(N)=O)NC(=O)[C@H](C(C)C)NC(=O)[C@H](Cc3ccccc3)NC2=O)cc1 | – | – | 7.95 | 7.54 |
| CCOc1ccc(C[C@H]2NC(=O)CC3(CCCCC3)SSC[C@@H](C(=O)N3CCC[C@H]3C(=O)NCCN)NC(=O)[C@H](CC(N)=O)NC(=O)[C@H](C(C)C)NC(=O)[C@H](Cc3ccccc3)NC2=O)cc1 | 0.75 | 1.6 | 7.95 | 7.64 |
| CCOc1ccc(C[C@H]2NC(=O)CC3(CCCCC3)SSC[C@@H](C(=O)NCCNC(=O)[C@H](N)CCCN=C(N)N)NC(=O)[C@H](CC(N)=O)NC(=O)[C@H](C(C)C)NC(=O)[C@H](Cc3ccccc3)NC2=O)cc1 | – | – | 8.15 | 7.95 |
| CCOc1ccc(C[C@H]2NC(=O)CC3(CCCCC3)SSC[C@@H](C(=O)N3CCC[C@H]3C(=O)N[C@@H](CCCN=C(N)N)C(=O)NCC(N)=O)NC(=O)[C@H](CC(N)=O)NC(=O)[C@H](C(C)C)NC(=O)[C@H](Cc3ccccc3)NC2=O)cc1 ([dY](Et)FVNCPRG-NH2; linker N-5 via X1) | 0.45 | 1.1 | 8.22 | 7.81 |
| CCOc1ccc(C[C@H]2NC(=O)CC3(CCCCC3)SSC[C@@H](C(=O)NCCNC(=O)[C@@H](N)CCCN)NC(=O)[C@H](CC(N)=O)NC(=O)[C@H](C(C)C)NC(=O)[C@H](Cc3ccccc3)NC2=O)cc1 | – | – | 7.8 | 7.55 |
| CCOc1ccc(C[C@H]2NC(=O)CC3(CCCCC3)SSC[C@@H](C(=O)NCCN)NC(=O)[C@H](CC(N)=O)NC(=O)[C@H](C(C)C)NC(=O)[C@H](Cc3ccccc3)NC2=O)cc1 | – | – | 8.15 | 7.07 |
| CC(C)[C@@H]1NC(=O)[C@H](Cc2ccccc2)NC(=O)[C@@H](Cc2ccccc2)NC(=O)CC2(CCCCC2)SSC[C@@H](C(=O)NCCNC(=O)[C@@H](N)CCCN=C(N)N)NC(=O)[C@H](CC(N)=O)NC1=O | – | – | 7.64 | 6.91 |
| CCOc1ccc(C[C@H]2NC(=O)CC3(CCCCC3)SSC[C@@H](C(=O)N[C@@H](CCCN=C(N)N)C(=O)NCC(=O)NCCNC(=O)[C@@H](N)CCCN=C(N)N)NC(=O)[C@H](CC(N)=O)NC(=O)[C@H](C(C)C)NC(=O)[C@H](Cc3ccccc3)NC2=O)cc1 | – | – | 7.96 | 7.87 |
| CCOc1ccc(C[C@H]2NC(=O)CC3(CCCCC3)SSC[C@@H](C(=O)NCCNC(=O)[C@H](N)CCCN)NC(=O)[C@H](CC(N)=O)NC(=O)[C@H](C(C)C)NC(=O)[C@H](Cc3ccccc3)NC2=O)cc1 | – | – | 8.06 | 7.24 |
| CCOc1ccc(C[C@H]2NC(=O)CC3(CCCCC3)SSC[C@@H](C(=O)N3CCC[C@H]3C(=O)N[C@@H](CCCN=C(N)N)C(=O)NCC(N)=O)NC(=O)[C@H](CC(N)=O)NC(=O)[C@H]([C@@H](C)CC)NC(=O)[C@H](Cc3ccccc3)NC2=O)cc1 | 1.2 | 1.2 | 7.78 | 7.75 |
| CCOc1ccc(C[C@H]2NC(=O)CC3(CCCCC3)SSC[C@@H](C(=O)NCCNC(=O)[C@H](N)CCCCN)NC(=O)[C@H](CC(N)=O)NC(=O)[C@H](C(C)C)NC(=O)[C@H](Cc3ccccc3)NC2=O)cc1 | – | – | 7.92 | 7.76 |
| CCOc1ccc(C[C@H]2NC(=O)CC3(CCCCC3)SSC[C@@H](C(=O)NCCNC(=O)[C@H](CCCN=C(N)N)NC(=O)[C@@H](N)CCCN=C(N)N)NC(=O)[C@H](CC(N)=O)NC(=O)[C@H](C(C)C)NC(=O)[C@H](Cc3ccccc3)NC2=O)cc1 | – | – | 7.93 | 7.61 |
| CCOc1ccc(C[C@H]2NC(=O)CC3(CCCCC3)SSC[C@@H](C(=O)N3CCC[C@H]3C(=O)N[C@@H](CCCN=C(N)N)C(=O)NCC(=O)NCCN)NC(=O)[C@H](CC(N)=O)NC(=O)[C@H](C(C)C)NC(=O)[C@H](Cc3ccccc3)NC2=O)cc1 | 0.32 | 1.2 | 8.33 | 7.82 |
| CCOc1ccc(C[C@H]2NC(=O)CC3(CCCCC3)SSC[C@@H](C(=O)N3CCC[C@H]3C(=O)NCCNC(=O)[C@H](N)CCCN)NC(=O)[C@H](CC(N)=O)NC(=O)[C@H](C(C)C)NC(=O)[C@H](Cc3ccccc3)NC2=O)cc1 | – | – | 7.86 | 7.92 |
| CCOc1ccc(C[C@H]2NC(=O)CC3(CCCCC3)SSC[C@@H](C(=O)N3CCC[C@H]3C(=O)N[C@@H](CCCN=C(N)N)C(=O)NCCNC(=O)[C@@H](N)CCCN=C(N)N)NC(=O)[C@H](CC(N)=O)NC(=O)[C@H](C(C)C)NC(=O)[C@H](Cc3ccccc3)NC2=O)cc1 | – | – | 8.15 | 7.68 |
